Converted amounts (≈) assume the structure as drawn.
Tests used:
[1] = system: Mycobacterium tuberculosis; assay: Antimicrobial activity against Mycobacterium tuberculosis H37Rv by microplate Alamar blue assay; format: functional
Procedure, shortened: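 Virulent H37Rv strain in a microplate Alamar blue assay. MIC defined as the lowest concentration giving at least 90% growth inhibition.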

Bacillus anthracis = assay: Antimicrobial activity against Bacillus anthracis; format: functional
Procedure, shortened: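 Compounds tested over 100 µg/mL down to 48.8 ng/mL. MIC taken as the lowest concentration preventing visible bacterial growth.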

Staphylococcus aureus = assay: Antimicrobial activity against Staphylococcus aureus by broth microdilution assay; format: functional
[2] = system: Mycolicibacterium smegmatis; assay: Antimicrobial activity against Mycobacterium smegmatis by broth microdilution assay; format: functional
Candida albicans = assay: Antimicrobial activity against Candida albicans by broth microdilution assay; format: functional
Vero = assay: Cytotoxicity against african green monkey Vero cells; format: cell-based; settings: Chlorocebus sabaeus
[3] = Selectivity ratio of MIC for Mycobacterium tuberculosis H37Rv to MIC for Bacillus anthracis; format: functional

Compound	MIC [1] [µM]	MIC (Bacillus anthracis) [µM]	MIC (Staphylococcus aureus) [µM]	MIC [2] [µM]	MIC (Candida albicans) [µM]	IC50 (Vero) [µM]	Ratio [3]
[C-]#[N+][C@@H]1[C@@H]2c3c[nH]c4cccc(c34)C(C)(C)[C@H]2C[C@@H](Cl)[C@]1(C)C=C [HAPALINDOLE G]	6.8 (≈ 2.3 µg/mL)	> 128	> 128	34 (≈ 11.5 µg/mL)	> 128	> 128	50
[C-]#[N+][C@H]1[C@@](C)(C=C)[C@H](Cl)C[C@@H]2C(C)(C)c3cccc4[nH]c(C(C)(C)C=C)c(c34)[C@]21O [AMBIGUINE B ISONITRILE]		3.7 (≈ 1.57 µg/mL)	10.9 (≈ 4.61 µg/mL)	27.8 (≈ 11.8 µg/mL)	1.7 (≈ 0.719 µg/mL)	58.6	
O=C(O)c1cn(C2CC2)c2cc(N3CCNCC3)c(F)cc2c1=O [CIPROFLOXACIN]		0.2 (≈ 0.0663 µg/mL)					
GENTAMICIN			1.4				
CC(=O)N1CCN(c2ccc(OCC3COC(Cn4ccnc4)(c4ccc(Cl)cc4Cl)O3)cc2)CC1 (stereo not given) [KETOCONAZOLE]					0.03 (≈ 0.0159 µg/mL)		
COc1c(N2C[C@@H]3CCCN[C@@H]3C2)c(F)cc2c(=O)c(C(=O)O)cn(C3CC3)c12 [MOXIFLOXACIN]				0.7 (≈ 0.281 µg/mL)			
[C-]#[N+][C@@H]1[C@H]2c3c[nH]c4cccc(c34)C(C)(C)[C@@H]2CC[C@]1(C)C=C [HAPALINDOLE H]	58.8 (≈ 17.9 µg/mL)	> 128	> 128	39.6 (≈ 12.1 µg/mL)	5.1 (≈ 1.55 µg/mL)	> 128	
[C-]#[N+][C@]12C=CC(C)(C)c3[nH]c4cccc5c4c3[C@]1(O)[C@H](C[C@@H](Cl)[C@]2(C)C=C)C5(C)C [AMBIGUINE K ISONITRILE]	6.6 (≈ 2.78 µg/mL)	7.4 (≈ 3.12 µg/mL)	4.6 (≈ 1.94 µg/mL)	23.7 (≈ 9.98 µg/mL)	< 0.9	53.2	
[C-]#[N+][C@@H]1[C@@H]2c3c(C(C)(C)C=C)[nH]c4cccc(c34)C(C)(C)[C@H]2C[C@@H](Cl)[C@]1(C)C=C [AMBIGUINE A ISONITRILE]	46.7 (≈ 19 µg/mL)	1 (≈ 0.407 µg/mL)	1.8 (≈ 0.733 µg/mL)	14.8 (≈ 6.02 µg/mL)	< 1	26	
[C-]#[N+][C@]12C[C@@H](O)C(C)(C)c3[nH]c4cccc5c4c3[C@]1(O)[C@H](C[C@@H](Cl)[C@]2(C)C=C)C5(C)C [AMBIGUINE M ISONITRILE]	7.5 (≈ 3.29 µg/mL)	28.5 (≈ 12.5 µg/mL)	4.7 (≈ 2.06 µg/mL)	25.8 (≈ 11.3 µg/mL)	1.1 (≈ 0.483 µg/mL)	79.8	
CO[C@H]1/C=C/O[C@@]2(C)Oc3c(C)c(O)c4c(O)c(c(/C=N/N5CCN(C)CC5)c(O)c4c3C2=O)NC(=O)/C(C)=C\C=C\[C@H](C)[C@H](O)[C@@H](C)[C@@H](O)[C@@H](C)[C@H](OC(C)=O)[C@@H]1C [RIFAMPIN]	0.1 (≈ 0.0823 µg/mL)					97.9	
[C-]#[N+][C@]12[C@@H](O)[C@H](O)C(C)(C)c3[nH]c4cccc5c4c3[C@]1(O)[C@H](C[C@@H](Cl)[C@]2(C)C=C)C5(C)C [AMBIGUINE F ISONITRILE]	61.2 (≈ 27.8 µg/mL)					57.9	
[C-]#[N+][C@]12[C@H](O)C(=O)C(C)(C)c3[nH]c4cccc5c4c3[C@]1(O)[C@H](C[C@@H](Cl)[C@]2(C)C=C)C5(C)C [AMBIGUINE O ISONITRILE]		13.8 (≈ 6.25 µg/mL)				80.7	
[C-]#[N+][C@]12C=CC(C)(C)c3[nH]c4cccc5c4c3[C@]1(O)[C@H](CC[C@]2(C)C=C)C5(C)C [AMBIGUINE L ISONITRILE]	11.7 (≈ 4.52 µg/mL)	16.2 (≈ 6.26 µg/mL)	10.5 (≈ 4.06 µg/mL)	29.3 (≈ 11.3 µg/mL)	< 1	44.6	
[C-]#[N+][C@@H]1[C@]2(O)c3c(C(C)(C)C=C)[nH]c4cccc(c34)C(C)(C)[C@H]2CC[C@]1(C)C=C [AMBIGUINE C ISONITRILE]	7 (≈ 2.72 µg/mL)	16.1 (≈ 6.26 µg/mL)	7.4 (≈ 2.88 µg/mL)	59.6 (≈ 23.2 µg/mL)	< 1	78.3	
[C-]#[N+][C@]12[C@H]3O[C@H]3C(C)(C)c3[nH]c4cccc5c4c3[C@]1(O)[C@H](C[C@@H](Cl)[C@]2(C)C=C)C5(C)C [AMBIGUINE E ISONITRILE]	21 (≈ 9.18 µg/mL)	3.6 (≈ 1.57 µg/mL)	1.5 (≈ 0.655 µg/mL)	1.4 (≈ 0.612 µg/mL)	< 0.9	42.6	
[C-]#[N+][C@]12C[C@@H](O)C(C)(C)c3[nH]c4cccc5c4c3[C@]1(O)[C@H](CC[C@]2(C)C=C)C5(C)C [AMBIGUINE N ISONITRILE]	27.1 (≈ 11 µg/mL)	30.9 (≈ 12.5 µg/mL)	5.5 (≈ 2.23 µg/mL)	48.8 (≈ 19.7 µg/mL)	< 1	118	
